# Laboratory results as given in PubChem BioAssay.
# Active and inactive are the calls of the source.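 How the source made its calls, unless noted: active means viability at or below 30% in both replicate assays; inconclusive means viability at or below 30% in just one of the two assays; inactive means the rest.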
# Legend:
# [1] = reducers of endogenous Her2 protein level, primary screen, SKBR3 breast tumor cells, AlphaScreen, ATP viability (AID 461;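 active means Her2 level under about 52% in both replicate screens, with viability over 70% of control, limit read from the data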;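 on Her2 level: lower value means less Her2 protein in the cells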;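 on viability: percent of carrier control wells set as 100% viability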); details: 18-24 h, measured here: SKBR3 viability, ATP luminescence, at 10 µM
# [2] = molecular target: Receptor tyrosine-protein kinase erbB-2 (Homo sapiens) (UniProt P04626); test: as above; details: 18-24 h, at 10 µM, stronger effect = lower value
# [3] = SK-BR-3 cell growth inhibitors, pilot screen, 24 h, human (AID 572;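 active means viability at or below 10% of carrier control in both of two separate runs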;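 further: compound exposure lasted between 18 and 24 h rather than exactly 24 h; 100% = carrier-treated control wells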); details: SK-BR-3 viability, CellTiter-Glo luminescence, at 10 µM, stronger effect = lower value
# [4] = HUVEC growth inhibition – cell-based, human, primary screen (AID 575); details: HUVEC proliferation, CellTiter-Glo luminescence, 72 h; at 10 µM; stronger effect = lower value;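 further: 100% = median of untreated cell wells with 0.1% DMSO on each plate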
# Outline: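 System – primary HUVEC, no more than 12 passages · Medium – Low-serum (2% FBS) EBM, supplemented · Times – 72 h exposure, 37 °C, 5% CO2, 30 min RT equilibration · Measured by – luminescent ATP assay · Read-out – % viability relative to median vehicle-well signal on each plate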
# [5] = growth inhibitors of H69AR lung tumor, primary screen, human, duplicate replicates (AID 580;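 active means viability at or under a set limit in both replicates, limit being median viability minus 3 SD, cut at about 48% in these data, passing the limit was not always enough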;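 further: 100% = mean luminescence of untreated wells and 0% = no signal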); details: H69AR lung tumor cells viability, ATP luminescence, 72 h; at 10 µM; stronger effect = lower value
# [6] = reversal of MRP1-mediated doxorubicin resistance, pilot screen, H69AR cells, doxorubicin co-treatment (AID 601;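 active means viability loss from added drug above about 55%, and viability with drug at most 40%, in both replicates, limit read from the data, passing the limit was not always enough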); details: CellTiter-Glo, 72 h, at 10 µM; for differential viability (reversal): stronger effect = higher value
# [7] = 384-well plate pilot, post-Golgi transport modulator project, inhibition of yeast transport mutant growth (AID 636; in the data active means inhibition above about 31%); details: absorbance 615 nm, about 18 h, stronger effect = higher value
# [8] = growth suppression of yeast trafficking mutant, preliminary HTS, modulators of trafficking downstream of Golgi apparatus project, 1536-format plate, OD 615 nm (AID 637; in the data active means inhibition above about 30%); details: yeast transport mutant growth, absorbance 615 nm, 18 h; stronger effect = higher value
# [9] = H69AR cells + 2 uM doxorubicin, measured here: viability with 2 uM doxorubicin, stronger effect = lower value
# [10] = H69AR cells, compound alone cytotoxicity
# Sequence of Receptor tyrosine-protein kinase erbB-2 (Homo sapiens) (P04626 whole entry, looked up): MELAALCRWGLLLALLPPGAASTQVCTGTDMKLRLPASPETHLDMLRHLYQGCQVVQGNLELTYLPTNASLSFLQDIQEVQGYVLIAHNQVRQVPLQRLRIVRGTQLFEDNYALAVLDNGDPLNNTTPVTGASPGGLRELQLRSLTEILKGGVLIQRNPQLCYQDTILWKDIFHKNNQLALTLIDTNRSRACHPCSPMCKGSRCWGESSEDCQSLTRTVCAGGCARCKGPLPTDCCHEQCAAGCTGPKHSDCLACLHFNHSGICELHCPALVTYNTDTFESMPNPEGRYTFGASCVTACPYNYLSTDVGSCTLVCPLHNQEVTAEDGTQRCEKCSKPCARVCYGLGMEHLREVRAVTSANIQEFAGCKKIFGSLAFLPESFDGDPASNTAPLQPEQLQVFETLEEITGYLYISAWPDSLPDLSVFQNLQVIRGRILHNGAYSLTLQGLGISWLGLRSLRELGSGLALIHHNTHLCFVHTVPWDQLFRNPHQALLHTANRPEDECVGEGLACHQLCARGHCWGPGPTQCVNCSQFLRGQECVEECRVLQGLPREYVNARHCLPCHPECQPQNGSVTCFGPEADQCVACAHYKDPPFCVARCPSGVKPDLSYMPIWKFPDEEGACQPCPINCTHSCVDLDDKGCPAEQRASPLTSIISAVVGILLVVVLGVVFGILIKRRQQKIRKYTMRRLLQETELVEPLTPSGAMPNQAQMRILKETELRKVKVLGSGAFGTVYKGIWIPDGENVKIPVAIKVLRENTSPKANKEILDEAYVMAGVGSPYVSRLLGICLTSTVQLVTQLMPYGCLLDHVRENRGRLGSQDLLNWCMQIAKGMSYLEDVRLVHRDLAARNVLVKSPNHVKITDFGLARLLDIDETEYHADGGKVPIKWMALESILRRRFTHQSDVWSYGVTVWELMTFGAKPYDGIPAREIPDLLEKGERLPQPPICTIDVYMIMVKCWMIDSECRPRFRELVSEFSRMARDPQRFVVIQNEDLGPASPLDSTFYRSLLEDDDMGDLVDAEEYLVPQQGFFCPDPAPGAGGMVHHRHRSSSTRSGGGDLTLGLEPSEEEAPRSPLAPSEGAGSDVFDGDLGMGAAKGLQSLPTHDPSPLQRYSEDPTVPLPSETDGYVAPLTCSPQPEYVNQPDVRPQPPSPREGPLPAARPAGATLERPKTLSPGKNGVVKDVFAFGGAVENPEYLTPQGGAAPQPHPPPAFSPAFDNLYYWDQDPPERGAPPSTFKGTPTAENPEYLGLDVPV
Compound,viability [1],Her2 level [2],viability [3],viability [4],viability [5],differential viability (reversal) ([6]; H69AR cells + 2 uM doxorubicin),"viability [6, 9]","viability [6, 10]",inhibition [7],inhibition [8]
Cc1ccc(S(=O)(=O)NCCNC(=O)c2ccccc2)cc1,99%,82% (inactive),99% (inactive),105% (inactive),99.2% (inactive),19.7% (inactive),79.5%,99.2%,-8.92% (inactive),-0.83% (inactive)
COc1ccccc1C(=O)n1nc(-c2ccccc2)nc1N,91%,90% (inactive),91% (inactive),110% (inactive),87.9% (inactive),-2.62% (inactive),90.5%,87.9%,-3.29% (inactive),3.77% (inactive)
Cc1ccc(NC(=O)N2CCC(c3nc4c(nnn4Cc4cccc(Cl)c4)c(=O)[nH]3)CC2)cc1,81.5%,76.5% (inactive),81.5% (inactive),61.8% (inactive),85.2% (inactive),19.6% (inactive),65.6%,85.2%,-0.13% (inactive),-1.45% (inactive)
COc1cccc(CNC(=O)C2CCN(S(=O)(=O)c3ccc(F)cc3)CC2)c1,128%,98.5% (inactive),128% (inactive),95.1% (inactive),97.5% (inactive),-7.57% (inactive),105%,97.5%,-2.37% (inactive),0.48% (inactive)
CC(C)c1ccc(S(=O)(=O)N2CCN(CCC(=O)Nc3ccc(N(C)C)cc3)CC2)cc1,100%,93% (inactive),100% (inactive),66.8% (inactive),60.6% (inactive),40.2% (inactive),20.4%,60.6%,-3.29% (inactive),-4.67% (inactive)
CCOC(=O)c1oc2ccccc2c1NC(=O)COC,108%,91.5% (inactive),108% (inactive),99.5% (inactive),102% (inactive),9.07% (inactive),93.2%,102%,-4.73% (inactive),-3.93% (inactive)
CC(CCc1ccccc1)NCc1ccncc1 (stereo not given),102%,99.5% (inactive),102% (inactive),108% (inactive),84.9% (inactive),-4.29% (inactive),89.2%,84.9%,-6.53% (inactive),0.48% (inactive)
Cc1ccc(NC(=O)CSc2nnc(Cc3cccn3C)n2-c2ccc(F)cc2)cc1,82.5%,78.5% (inactive),82.5% (inactive),84% (inactive),91.9% (inactive),-4.92% (inactive),96.8%,91.9%,-1.03% (inactive),-4.83% (inactive)
O=C(CSc1ncnc2c1oc1ccccc12)Nc1ccccc1F,96.5%,101% (inactive),96.5% (inactive),72% (inactive),90.5% (inactive),7.33% (inactive),83.1%,90.5%,-2.27% (inactive),-1.33% (inactive)
O=C(CSc1nnnn1C1CCCC1)Nc1cccc(NC(=O)c2ccco2)c1,91.5%,98.5% (inactive),91.5% (inactive),96.7% (inactive),110% (inactive),13.4% (inactive),97%,110%,-0.39% (inactive),-2.17% (inactive)
CC(=O)Nc1ccc(S(=O)(=O)Nc2nc3n(n2)C(c2ccccc2)CC(=O)N3)cc1 (stereo not given),99.5%,83.5% (inactive),99.5% (inactive),102% (inactive),107% (inactive),6.67% (inactive),99.9%,107%,-7.7% (inactive),-0.32% (inactive)
CCn1nnnc1NCc1cccn1C,88%,83% (inactive),88% (inactive),105% (inactive),95.9% (inactive),3.54% (inactive),92.4%,95.9%,-4.27% (inactive),2.3% (inactive)
C=CCn1cnc2c(NCc3ccccc3)ncnc21,85.5%,94% (inactive),85.5% (inactive),96.9% (inactive),97.1% (inactive),-3.4% (inactive),100%,97.1%,1.71% (inactive),-7.9% (inactive)
COc1ccc(C(=O)N2CCN(S(=O)(=O)c3cc(Cl)ccc3OC)CC2)cc1,108%,100% (inactive),108% (inactive),95.6% (inactive),103% (inactive),1.29% (inactive),102%,103%,-2.37% (inactive),8.33% (inactive)
CC(O)c1c(OCc2ccccc2)ncnc1OCc1ccccc1 (stereo not given),83.5%,82.5% (inactive),83.5% (inactive),59.5% (inactive),93.8% (inactive),14.6% (inactive),79.3%,93.8%,-2.73% (inactive),1.48% (inactive)
Cc1cccc(-c2cc3nc4c(c(N5CCC6(CC5)OCCO6)n3n2)CCCC4)c1,80.5%,100% (inactive),80.5% (inactive),77.8% (inactive),83.9% (inactive),-9.12% (inactive),93%,83.9%,-2.13% (inactive),9.37% (inactive)

Compound,viability [1],Her2 level [2],viability [3],viability [4],viability [5],differential viability (reversal) ([6]; H69AR cells + 2 uM doxorubicin),"viability [6, 9]","viability [6, 10]",inhibition [7],inhibition [8]
COc1ccc(-c2nnc3ccc(SC(C(C)=O)C(C)=O)nn23)cc1OC,90%,86.5% (inactive),90% (inactive),87.8% (inactive),82.9% (inactive),4.92% (inactive),78%,82.9%,-6.62% (inactive),6.17% (inactive)
Cc1ccc(NCC(O)C(O)C(O)CO)cc1C (stereo not given),113%,104% (inactive),113% (inactive),93.4% (inactive),94.3% (inactive),-2.34% (inactive),96.6%,94.3%,-6.93% (inactive),-8.1% (inactive)
Cc1ccc(Cn2nnc3c(=O)[nH]c(C4CCN(C(=O)c5cccs5)CC4)nc32)cc1,90.5%,84% (inactive),90.5% (inactive),73.4% (inactive),86% (inactive),2.21% (inactive),83.8%,86%,-3.73% (inactive),-1.94% (inactive)
Cc1ccccc1CN1CCNC1=O,114%,80% (inactive),114% (inactive),88.3% (inactive),90.8% (inactive),8.97% (inactive),81.9%,90.8%,-3.16% (inactive),6.61% (inactive)
CC(=O)Oc1ccc(-c2ccc(C(=O)O)cc2)cc1,87%,110% (inactive),87% (inactive),94.5% (inactive),107% (inactive),18.3% (inactive),88.8%,107%,-0.64% (inactive),-7.83% (inactive)
CC(=O)N(C(C)=O)c1cccc2c(N(C(C)=O)C(C)=O)cccc12,106%,94% (inactive),106% (inactive),97.4% (inactive),91.7% (inactive),-2.88% (inactive),94.5%,91.7%,-4.29% (inactive),-6% (inactive)
COCCn1nnnc1C(C(C)C)N1CCN(C(=O)c2ccco2)CC1 (stereo not given),92.5%,112% (inactive),92.5% (inactive),99.2% (inactive),96.7% (inactive),-1.47% (inactive),98.2%,96.7%,3.77% (inactive),15.6% (inactive)
C=CCOc1ccc(C2C(C(=O)c3ccco3)=C(O)C(=O)N2Cc2cccnc2)cc1 (stereo not given),108%,89.5% (inactive),108% (inactive),119% (inactive),90.9% (inactive),2.87% (inactive),88%,90.9%,-1.71% (inactive),8.69% (inactive)
Cn1nc(C(=O)N2CCOCC2)c2ccccc2c1=O,93%,114% (inactive),93% (inactive),88.9% (inactive),89.3% (inactive),5.89% (inactive),83.4%,89.3%,-1.3% (inactive),0.67% (inactive)
CCSc1nnc(NC(=O)c2nn(C(C)C)c(=O)c3ccccc23)s1,99%,77.5% (inactive),99% (inactive),81.5% (inactive),79.4% (inactive),-9.27% (inactive),88.7%,79.4%,-5.39% (inactive),-2% (inactive)
CC(C)(C)n1nc2c(c1NC(=O)COc1ccc(Cl)cc1)CSC2,97.5%,79.5% (inactive),97.5% (inactive),80.5% (inactive),91.4% (inactive),-10.3% (inactive),102%,91.4%,-5% (inactive),-0.16% (inactive)
COc1ccc(/C(O)=C2/C(=O)C(=O)N(CC3CCCO3)C2c2cccc(OC)c2)cc1 (stereo not given),106%,87.5% (inactive),106% (inactive),81.9% (inactive),94.2% (inactive),7.73% (inactive),86.5%,94.2%,-4.93% (inactive),2.3% (inactive)
CCC(NS(=O)(=O)c1ccc(C)cc1)C(=O)N1CCC2(O)CCCCC2C1 (stereo not given),94%,105% (inactive),94% (inactive),90.7% (inactive),94.5% (inactive),5.91% (inactive),88.6%,94.5%,-3.2% (inactive),-1.8% (inactive)
Cc1cc(-c2ccccc2)c2nncn2n1,106%,96% (inactive),106% (inactive),116% (inactive),89.9% (inactive),5.82% (inactive),84.1%,89.9%,-8.27% (inactive),2.42% (inactive)
C/C(=C(\C#N)C(=O)NCCCN1CCOCC1)N(C)C,96.5%,106% (inactive),96.5% (inactive),95.2% (inactive),102% (inactive),8.58% (inactive),93.1%,102%,-1.58% (inactive),5.57% (inactive)
